# Measured values from different studies.
# Protocols differ between the studies behind these lines.
Structure (SMILES),tested on,assay,system,setting,quantity,value
CC1=C(O)C(=O)C=C2C1=CC=C1[C@@]2(C)CC[C@@]2(C)[C@@H]3C[C@](C)(C(=O)O)CC[C@]3(C)CC[C@]12C,Bel-7402,"cell growth or viability, MTT",,48 h,IC50,790 nM
CCN(CC)CCNc1ccc(C)c2sc3ccccc3c(=O)c12,Zaire ebolavirus,"viral replication, inhibitor",HeLa,,IC50,3270 nM
CC[C@H](C)[C@H]1C(=O)N2CCC[C@H]2C(=O)O[C@H](C(C)(C)C)C[C@@H](C)C[C@H](O)[C@H](C)C2=N[C@@H](CCC(=O)N[C@@H](Cc3ccc(OC)cc3)C(=O)N(C)[C@@H](C)C(=O)N1C)CS2,Dengue virus,viral replication,Huh7.5,24 h,IC50,3.3 nM
Nc1ncnc2c([C@@H]3N[C@H](CO)[C@@H](O)[C@H]3O)c[nH]c12,Dengue virus,viral replication,"Vero 76, DENV2",3 µM,inhibition,11%
Nc1ncn([C@@H]2O[C@H](CO)[C@@H](O)[C@H]2O)c(=O)n1,Zaire ebolavirus,"viral replication, inhibitor",Vero C1008,"50 µM, 72 h",inhibition,86%
CCN(CC)Cc1cc(Nc2ccnc3cc(Cl)ccc23)ccc1O,Dengue virus,"viral replication, inhibitor","BHK-21, DENV2","50 µM, 24 h, replicon",inhibition,76.3%
CCN(CC)Cc1cc(Nc2ccnc3cc(Cl)ccc23)ccc1O,Zaire ebolavirus,"viral replication, inhibitor",Huh-7,24 h,IC50,2130 nM
CCN(CC)CCCC(C)Nc1ccnc2cc(Cl)ccc12 (stereo not drawn),Dengue virus,"viral replication, inhibitor","BHK-21, DENV2","50 µM, 24 h, replicon",inhibition,54.8%
CC1=C(O)C(=O)C=C2C1=CC=C1[C@@]2(C)CC[C@@]2(C)[C@@H]3C[C@](C)(C(=O)OCCCn4cc(C=O)c5ccccc54)CC[C@]3(C)CC[C@]12C,Bel-7402,"cell growth or viability, MTT",,48 h,IC50,770 nM
c1ccc([C@@H]2C[C@H]2NC2CCNCC2)cc1,MOLM-13,"cell growth or viability, resazurin",,96 h,EC50,0.91 nM
CC(C)(N)CNC(=O)C[C@H]1CC[C@]2(CC1)OO[C@]1(O2)C2CC3CC(C2)CC1C3,Zaire ebolavirus,"viral replication, inhibitor",HeLa,,IC50,4530 nM
Cc1cccc(-n2ncc(Cl)c(Cl)c2=O)c1,NCI-H23,"cell growth or viability, resazurin",,96 h,IC50,210 nM
